Assay results from ChEMBL document CHEMBL1133058, “(+)-4-phosphonophenylglycine (PPG) a new group III selective metabotropic glutamate receptor agonist” (Bioorg Med Chem Lett, 2000).
Active and inactive are the calls of the source. No cut-off for these calls is given here.

Columns and labels:
[1] = target: T1, Metabotropic glutamate receptor 4 (Homo sapiens, UniProt Q14833); assay: Compound was evaluated for the inhibition of forskolin stimulated cAMP accumulation in CHO cells expressing hmGluR4a; format: functional, cell-based
T1 sequence (Q14833 whole entry): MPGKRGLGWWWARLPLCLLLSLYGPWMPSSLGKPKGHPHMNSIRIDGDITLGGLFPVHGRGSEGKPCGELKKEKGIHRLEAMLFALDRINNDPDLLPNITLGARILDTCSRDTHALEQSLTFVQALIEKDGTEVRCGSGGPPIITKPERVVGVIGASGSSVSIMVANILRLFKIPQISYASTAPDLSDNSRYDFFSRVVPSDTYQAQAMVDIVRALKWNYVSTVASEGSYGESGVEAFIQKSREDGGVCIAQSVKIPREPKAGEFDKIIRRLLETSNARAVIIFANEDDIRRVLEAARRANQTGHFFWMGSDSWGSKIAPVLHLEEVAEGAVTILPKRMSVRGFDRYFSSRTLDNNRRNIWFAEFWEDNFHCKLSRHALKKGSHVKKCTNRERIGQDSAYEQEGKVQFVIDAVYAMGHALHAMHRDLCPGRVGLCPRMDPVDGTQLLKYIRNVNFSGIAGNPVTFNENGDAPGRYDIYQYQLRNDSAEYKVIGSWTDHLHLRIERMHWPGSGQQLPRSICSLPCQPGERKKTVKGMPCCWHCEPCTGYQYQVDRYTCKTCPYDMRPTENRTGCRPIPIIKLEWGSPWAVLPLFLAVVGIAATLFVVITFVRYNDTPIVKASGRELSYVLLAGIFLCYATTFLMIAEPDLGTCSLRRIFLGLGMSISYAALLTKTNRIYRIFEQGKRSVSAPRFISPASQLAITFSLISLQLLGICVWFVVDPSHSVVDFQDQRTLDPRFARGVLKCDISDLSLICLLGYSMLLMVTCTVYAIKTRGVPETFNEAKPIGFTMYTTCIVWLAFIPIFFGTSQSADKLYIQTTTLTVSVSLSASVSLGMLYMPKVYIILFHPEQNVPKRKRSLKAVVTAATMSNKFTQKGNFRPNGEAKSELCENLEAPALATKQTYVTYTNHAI
Summary of the method: (§1)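 Human mGluR4a or mGluR7b stably expressed in CHO cells; both enantiomers tested in the same functional assay, with cAMP measured by radioimmunoassay and EC50 values reported.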

[2] = target: T2, Metabotropic glutamate receptor 7 (Homo sapiens, UniProt Q14831); assay: Compound was evaluated for the inhibition of forskolin stimulated cAMP accumulation in CHO cells expressing hmGluR7b; format: functional, cell-based; summary of the method: as §1
T2 sequence (Q14831 whole entry): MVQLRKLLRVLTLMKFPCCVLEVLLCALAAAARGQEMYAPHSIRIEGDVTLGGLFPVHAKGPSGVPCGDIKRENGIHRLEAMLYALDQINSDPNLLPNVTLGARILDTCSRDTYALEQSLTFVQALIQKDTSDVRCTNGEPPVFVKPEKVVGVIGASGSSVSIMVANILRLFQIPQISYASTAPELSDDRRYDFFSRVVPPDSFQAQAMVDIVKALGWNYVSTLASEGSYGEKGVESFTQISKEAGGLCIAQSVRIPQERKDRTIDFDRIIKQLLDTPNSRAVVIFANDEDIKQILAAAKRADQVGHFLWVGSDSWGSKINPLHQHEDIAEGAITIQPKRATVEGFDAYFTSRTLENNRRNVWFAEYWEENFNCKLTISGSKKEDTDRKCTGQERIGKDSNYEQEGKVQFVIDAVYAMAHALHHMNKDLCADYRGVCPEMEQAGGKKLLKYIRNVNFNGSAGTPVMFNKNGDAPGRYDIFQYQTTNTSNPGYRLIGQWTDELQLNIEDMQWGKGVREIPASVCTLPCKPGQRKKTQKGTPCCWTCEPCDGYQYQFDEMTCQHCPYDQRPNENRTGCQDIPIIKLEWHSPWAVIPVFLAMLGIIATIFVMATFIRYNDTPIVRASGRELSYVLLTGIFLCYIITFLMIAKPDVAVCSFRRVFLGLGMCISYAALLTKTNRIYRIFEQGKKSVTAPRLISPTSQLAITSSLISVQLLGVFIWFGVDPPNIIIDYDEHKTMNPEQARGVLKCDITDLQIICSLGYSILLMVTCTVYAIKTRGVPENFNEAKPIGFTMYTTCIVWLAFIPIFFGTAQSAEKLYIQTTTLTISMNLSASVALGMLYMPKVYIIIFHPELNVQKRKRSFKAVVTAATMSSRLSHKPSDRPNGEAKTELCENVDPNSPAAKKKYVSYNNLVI

[3] = target: Metabotropic glutamate receptor 5 (Homo sapiens) (UniProt P41594); assay: Activity against human Metabotropic glutamate receptor 5 up to a concentration of 300 uM; Not active
[4] = target: Metabotropic glutamate receptor 1 (Homo sapiens) (UniProt Q13255); assay: Activity against human Metabotropic glutamate receptor 1 up to a concentration of 300 uM; Not active
[5] = target: Metabotropic glutamate receptor 2 (Homo sapiens) (UniProt Q14416); assay: Activity against human Metabotropic glutamate receptor 2 up to a concentration of 300 uM; Not active
[6] = target: Glutamate NMDA receptor; GRIN1/GRIN2B (Homo sapiens) (UniProt Q05586+Q13224); assay: Activity against cloned ionotropic N-methyl-D-aspartate glutamate receptor 1/2B; Not active; format: protein-complex assay
[7] = target: Metabotropic glutamate receptor 3 (Homo sapiens) (UniProt Q14832); assay: Activity against Metabotropic glutamate receptor 3; Not active
Metabotropic glutamate receptor 3 (Homo sapiens), sequence (Q14832 23-879 limits assumed): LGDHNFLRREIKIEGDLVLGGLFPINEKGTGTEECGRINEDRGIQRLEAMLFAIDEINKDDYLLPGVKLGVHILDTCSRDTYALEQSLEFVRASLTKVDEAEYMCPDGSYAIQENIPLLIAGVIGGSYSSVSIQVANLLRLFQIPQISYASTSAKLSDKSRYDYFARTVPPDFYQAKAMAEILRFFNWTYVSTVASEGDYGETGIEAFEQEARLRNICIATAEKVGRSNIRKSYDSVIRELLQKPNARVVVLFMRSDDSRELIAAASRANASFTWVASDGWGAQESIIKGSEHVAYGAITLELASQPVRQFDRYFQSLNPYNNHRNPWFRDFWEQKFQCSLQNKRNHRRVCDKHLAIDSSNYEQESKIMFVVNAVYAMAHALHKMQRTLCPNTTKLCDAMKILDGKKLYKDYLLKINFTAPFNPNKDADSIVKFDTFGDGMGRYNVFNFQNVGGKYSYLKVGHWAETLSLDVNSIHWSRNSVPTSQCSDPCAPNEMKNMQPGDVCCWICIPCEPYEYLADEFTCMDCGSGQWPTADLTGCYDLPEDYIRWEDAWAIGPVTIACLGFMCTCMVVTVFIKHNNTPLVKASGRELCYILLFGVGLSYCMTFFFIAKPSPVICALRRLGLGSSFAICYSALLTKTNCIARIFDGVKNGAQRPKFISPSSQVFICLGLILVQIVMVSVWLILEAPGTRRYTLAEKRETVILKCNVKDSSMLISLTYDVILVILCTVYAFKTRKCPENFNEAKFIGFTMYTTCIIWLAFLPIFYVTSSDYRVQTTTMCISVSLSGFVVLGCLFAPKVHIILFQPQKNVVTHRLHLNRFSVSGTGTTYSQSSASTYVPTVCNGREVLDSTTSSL

[8] = target: Metabotropic glutamate receptor 3 (Homo sapiens) (UniProt Q14832); assay: Activity against human Metabotropic glutamate receptor 3 up to a concentration of 300 uM; Not active
[9] = target: Metabotropic glutamate receptor 6 (Homo sapiens) (UniProt O15303); assay: Activity against Metabotropic glutamate receptor 6; Not active
Metabotropic glutamate receptor 6 (Homo sapiens), sequence (O15303 whole entry): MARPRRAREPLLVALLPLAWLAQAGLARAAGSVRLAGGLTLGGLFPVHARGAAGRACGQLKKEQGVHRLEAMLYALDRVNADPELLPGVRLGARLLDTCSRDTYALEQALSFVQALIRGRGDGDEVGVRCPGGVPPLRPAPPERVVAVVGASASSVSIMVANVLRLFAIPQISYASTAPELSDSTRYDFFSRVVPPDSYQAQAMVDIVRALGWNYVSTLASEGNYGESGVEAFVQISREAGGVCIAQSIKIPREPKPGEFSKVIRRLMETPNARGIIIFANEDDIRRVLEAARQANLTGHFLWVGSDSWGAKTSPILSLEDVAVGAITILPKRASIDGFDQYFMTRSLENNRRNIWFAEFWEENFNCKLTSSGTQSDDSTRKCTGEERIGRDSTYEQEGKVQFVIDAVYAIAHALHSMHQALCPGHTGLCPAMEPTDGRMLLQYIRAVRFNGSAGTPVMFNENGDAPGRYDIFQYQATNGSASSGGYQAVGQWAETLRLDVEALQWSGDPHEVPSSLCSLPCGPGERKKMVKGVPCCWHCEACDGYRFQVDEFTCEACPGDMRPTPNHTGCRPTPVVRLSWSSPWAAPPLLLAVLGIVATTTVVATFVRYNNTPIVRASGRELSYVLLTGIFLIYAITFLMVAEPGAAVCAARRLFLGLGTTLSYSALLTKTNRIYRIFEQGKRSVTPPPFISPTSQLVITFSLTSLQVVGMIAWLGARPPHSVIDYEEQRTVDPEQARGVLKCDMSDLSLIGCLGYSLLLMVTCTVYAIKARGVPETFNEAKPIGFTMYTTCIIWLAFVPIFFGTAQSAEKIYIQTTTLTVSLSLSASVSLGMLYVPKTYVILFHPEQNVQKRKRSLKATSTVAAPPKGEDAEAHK

[10] = target: Glutamate [NMDA] receptor (Homo sapiens) (UniProt Q05586+Q12879+Q13224+O15399+O60391+Q14957+Q8TCU5); assay: Binding affinity (100 uM) against N-methyl-D-aspartate glutamate receptor using [3H]CPP binding was determined; No activity; format: protein-complex assay
[11] = target: Glutamate NMDA receptor; GRIN1/GRIN2A (Homo sapiens) (UniProt Q05586+Q12879); assay: Activity against cloned ionotropic N-methyl-D-aspartate glutamate receptor 1/2A; Not active; format: protein-complex assay
[12] = target: Glutamate receptor ionotropic, NMDA 1 (Homo sapiens, UniProt Q05586); assay: Dissociation constant against N-methyl-D-aspartate glutamate receptor using [3H]CPP binding was determined
[13] = target: T3, Metabotropic glutamate receptor 4 (Rattus norvegicus, UniProt P31423); assay: Effective concentration against rat Metabotropic glutamate receptor 4
T3 sequence (P31423 whole entry): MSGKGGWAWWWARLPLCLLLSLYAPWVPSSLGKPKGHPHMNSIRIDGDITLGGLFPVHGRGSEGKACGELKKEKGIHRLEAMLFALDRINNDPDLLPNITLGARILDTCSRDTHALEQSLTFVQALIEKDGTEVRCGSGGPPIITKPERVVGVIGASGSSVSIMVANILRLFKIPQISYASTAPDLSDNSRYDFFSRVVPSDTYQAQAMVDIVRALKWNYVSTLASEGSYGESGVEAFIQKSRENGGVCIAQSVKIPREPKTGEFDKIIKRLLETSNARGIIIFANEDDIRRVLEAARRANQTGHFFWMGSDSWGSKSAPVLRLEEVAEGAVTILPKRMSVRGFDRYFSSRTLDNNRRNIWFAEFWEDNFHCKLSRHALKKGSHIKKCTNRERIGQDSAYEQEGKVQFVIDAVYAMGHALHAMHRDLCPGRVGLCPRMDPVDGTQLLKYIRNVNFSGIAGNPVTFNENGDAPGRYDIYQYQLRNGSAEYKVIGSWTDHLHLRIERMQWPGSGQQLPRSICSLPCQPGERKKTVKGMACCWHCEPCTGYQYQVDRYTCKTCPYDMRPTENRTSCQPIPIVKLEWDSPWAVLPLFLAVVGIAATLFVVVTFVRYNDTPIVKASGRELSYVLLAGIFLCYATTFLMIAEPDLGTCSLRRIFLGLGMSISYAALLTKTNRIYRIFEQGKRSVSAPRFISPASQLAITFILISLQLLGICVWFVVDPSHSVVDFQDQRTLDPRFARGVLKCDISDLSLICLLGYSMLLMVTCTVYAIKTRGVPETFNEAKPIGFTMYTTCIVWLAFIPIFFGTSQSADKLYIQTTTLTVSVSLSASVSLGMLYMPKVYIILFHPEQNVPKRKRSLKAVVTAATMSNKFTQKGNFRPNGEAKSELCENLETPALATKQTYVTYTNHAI

[14] = target: T3, Metabotropic glutamate receptor 4; assay: Effective concentration against Metabotropic glutamate receptor 4
[15] = target: T1, Metabotropic glutamate receptor 4; assay: Inhibition of forskolin stimulated cAMP accumulation in CHO cells expressing hmGluR4a at a concentration of 2000 uM; Inactive
[16] = target: T2, Metabotropic glutamate receptor 7; assay: Inhibition of forskolin stimulated cAMP accumulation in CHO cells expressing hmGluR7b at a concentration of 500 uM; Inactive

## NC(C(=O)O)c1ccc(P(=O)(O)O)cc1 (single isomer, unassigned; (+))
[1]
  EC50: 3.2 µM
[2]
  EC50: 48 µM

## NC(C(=O)O)c1ccc(P(=O)(O)O)cc1 (stereo in doubt) [listing 1 of 2 here]
[3]
  Activity: inactive
[4]
  Activity: inactive
[5]
  Activity: inactive
[6]
  Activity: inactive
[7]
  Activity: inactive
[8]
  Activity: inactive
[9]
  Activity: inactive
[10]
  Activity: inactive
[11]
  Activity: inactive

## NC(C(=O)O)c1ccc(CP(=O)(O)O)cc1 (stereo not drawn)
[12]
  Kd: 3 µM

## NC1(C(=O)O)CC(=CP(=O)(O)O)C1 (stereo not drawn)
[13]
  EC50: 4.5 µM

## NC(C(=O)O)c1ccc(P(=O)(O)O)cc1 (stereo in doubt) [listing 2 of 2 here]
[1]
  EC50: 5.2 µM
[2]
  EC50: 185 µM

## NC1(C(=O)O)CC1CP(=O)(O)O (stereo not drawn)
[14]
  EC50: 0.5 µM

## NC(C(=O)O)c1ccc(P(=O)(O)O)cc1 (stereo not drawn)
[15]
  EC50: Not Active
[16]
  EC50: Not Active
